The text below walks through data of ChEMBL document CHEMBL1156940, “Modified cap group suberoylanilide hydroxamic acid histone deacetylase inhibitor derivatives reveal improved selective antileukemic activity” (J Med Chem, 2010).

Structures are written as SMILES. The source made the active and inactive calls. The calls are words filed in the database; no cut-off is given here. Where only a bound is given, the exact number is not on record here.

The test system of one assay is SK-BR-3. Nature of the assay: Antiproliferative activity against human SK-BR-3 cells after 48 hrs by cell titer-glo assay. The format is functional, cell-based. The note with it: SK-BR-3, 48 h. For orientation: ATP-based viability assays read luminescence as a measure of living cells.
Another assay relates to HT-29. The experiment in a line: Antiproliferative activity against human HT-29 cells after 48 hrs by cell titer-glo assay. Type of assay: functional, cell-based. The note with it: HT-29, 48 h.
Another assay relates to U-937. The experiment in a line: Antiproliferative activity against human U937 cells after 48 hrs by cell titer-glo assay. Type of assay: functional, cell-based. The note with it: U-937, 48 h. In short, it runs like this: (§1)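 Cells kept in RPMI-1640 with 10% FBS at 37 °C, 5% CO2. 10^4 suspension cells were plated immediately before dosing. Compounds were added at 0.1–100 µM, final 1% DMSO, with DMSO vehicle control, and incubated 48 h. CellTiter-Glo luminescence was read. EC50 is the dose reducing luminescence to 50% of untreated cultures.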

For a further assay, the system named is Jurkat. The experiment in a line: Antiproliferative activity against human Jurkat JA16 cells after 48 hrs by cell titer-glo assay. Type of assay: functional, cell-based.
The next assay deals with HL-60. The experiment in a line: Antiproliferative activity against human HL60 cells after 48 hrs by cell titer-glo assay. The format is functional, cell-based. The note with it: HL-60, 48 h.
The test system of the next assay is K562. Nature of the assay: Antiproliferative activity against human K562 cells after 48 hrs by cell titer-glo assay. The note with it: K562, 48 h. The format is functional, cell-based. Put shortly: as §1
Assay [1] has as its target Histone deacetylase 1 (Homo sapiens) (UniProt Q13547). The experiment in a line: Inhibition of recombinant FLAG-tagged HDAC1 assessed as [3H]acetic acid release preincubated for 30 mins measured after 2 hrs by scintillation counting. In short, it runs like this:
(§2)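 FLAG-tagged HDAC1 or HDAC6 was immunopurified from stably expressing cell lines and washed in HDAC buffer (10 mM Tris-HCl pH 8.0, 10 mM NaCl, 10% glycerol). Enzyme was preincubated with inhibitor (1 µM) for 30 min at 4 °C, then given 20 000 cpm [3H]peracetylated H4 peptide for 2 h at 37 °C. The reaction was stopped with acetic acid/HCl, extracted into ethyl acetate, and released [3H]acetate counted by scintillation.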

The target in assay [2] is T1, Protein deacetylase HDAC6 (Homo sapiens) (UniProt Q9UBN7).
T1 sequence (whole entry): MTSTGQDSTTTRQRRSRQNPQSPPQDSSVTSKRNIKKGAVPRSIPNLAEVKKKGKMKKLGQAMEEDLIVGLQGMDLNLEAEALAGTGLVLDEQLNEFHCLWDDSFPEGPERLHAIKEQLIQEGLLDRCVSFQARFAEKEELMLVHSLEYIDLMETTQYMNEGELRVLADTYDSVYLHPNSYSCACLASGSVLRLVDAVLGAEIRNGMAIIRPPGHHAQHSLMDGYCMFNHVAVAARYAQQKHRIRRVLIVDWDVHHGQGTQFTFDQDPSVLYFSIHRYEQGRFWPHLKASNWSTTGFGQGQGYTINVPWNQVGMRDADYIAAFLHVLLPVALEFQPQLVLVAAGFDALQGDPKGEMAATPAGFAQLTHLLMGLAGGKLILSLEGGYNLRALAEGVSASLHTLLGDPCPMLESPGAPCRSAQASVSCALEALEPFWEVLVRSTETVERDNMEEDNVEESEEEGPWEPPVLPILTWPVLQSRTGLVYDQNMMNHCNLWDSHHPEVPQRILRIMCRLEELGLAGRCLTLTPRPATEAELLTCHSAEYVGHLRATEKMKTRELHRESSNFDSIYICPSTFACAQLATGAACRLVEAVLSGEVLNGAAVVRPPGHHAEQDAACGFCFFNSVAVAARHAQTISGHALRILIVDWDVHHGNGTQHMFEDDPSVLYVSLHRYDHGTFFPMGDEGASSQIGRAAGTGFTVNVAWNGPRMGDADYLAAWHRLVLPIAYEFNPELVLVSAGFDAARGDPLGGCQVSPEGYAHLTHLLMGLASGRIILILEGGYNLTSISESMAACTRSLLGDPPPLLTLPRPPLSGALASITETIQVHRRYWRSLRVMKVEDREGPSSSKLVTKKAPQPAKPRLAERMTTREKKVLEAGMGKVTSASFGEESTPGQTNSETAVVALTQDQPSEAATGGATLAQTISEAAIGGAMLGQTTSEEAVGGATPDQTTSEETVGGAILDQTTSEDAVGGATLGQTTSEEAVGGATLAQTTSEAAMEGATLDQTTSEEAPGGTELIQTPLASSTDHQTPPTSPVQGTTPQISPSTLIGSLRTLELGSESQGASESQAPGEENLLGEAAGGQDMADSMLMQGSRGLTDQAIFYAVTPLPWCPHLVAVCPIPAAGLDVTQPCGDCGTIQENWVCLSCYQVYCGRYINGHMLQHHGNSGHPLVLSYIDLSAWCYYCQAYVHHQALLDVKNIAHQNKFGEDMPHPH
The experiment in a line: Inhibition of recombinant FLAG-tagged HDAC6 assessed as [3H]acetic acid release preincubated for 30 mins measured after 2 hrs by scintillation counting. In short, it runs like this: as §2

Histone deacetylase 1 (Homo sapiens), sequence (Q13547 whole entry): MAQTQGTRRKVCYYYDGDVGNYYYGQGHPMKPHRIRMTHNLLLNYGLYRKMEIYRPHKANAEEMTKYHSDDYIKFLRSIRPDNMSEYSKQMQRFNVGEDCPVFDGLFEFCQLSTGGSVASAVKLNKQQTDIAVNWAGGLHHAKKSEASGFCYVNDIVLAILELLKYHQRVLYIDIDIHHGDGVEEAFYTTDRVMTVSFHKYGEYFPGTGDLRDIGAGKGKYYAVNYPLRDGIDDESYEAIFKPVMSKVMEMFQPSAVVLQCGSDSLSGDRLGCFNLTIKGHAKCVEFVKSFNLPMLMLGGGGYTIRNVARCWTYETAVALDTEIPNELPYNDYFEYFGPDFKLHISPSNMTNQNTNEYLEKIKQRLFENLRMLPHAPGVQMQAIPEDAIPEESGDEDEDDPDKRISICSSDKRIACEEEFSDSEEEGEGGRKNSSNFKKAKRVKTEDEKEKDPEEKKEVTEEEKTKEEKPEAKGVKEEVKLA

In general, EC50 refers to the concentration needed to bring the measured effect to its halfway point. Lower therefore signals a more potent agent. Regarding `O=C(CCCCCCC(=O)Nc1ccccc1Br)NO`, the EC50 in the assay with SK-BR-3 was 17.5 µM; in the assay with HT-29, 17 µM; with U-937 it was 6.8 µM.
The matching figures for `Nc1ccc(NC(=O)CCCCCCC(=O)NO)cc1`: 8.5 µM, 18 µM and 6.4 µM.
As to `O=C(CCCCCCC(=O)Nc1cccc(Cl)c1)NO`, the 50% effective concentration (EC50) with SK-BR-3 was found to be 2 µM; with HT-29, 1 µM; with U-937, 0.35 µM; with Jurkat it was 0.58 µM; with HL-60, 2.1 µM; with K562, 3.5 µM. For the same molecule, the result in assay [1] and in assay [2] was Active.
Regarding `O=C(O)CCCCCCC(=O)NO`, the EC50 in the assay on SK-BR-3, in the assay on HT-29, in the assay on U-937, with Jurkat, with HL-60 and with K562 was > 100 µM each time.
`O=C(CCCCCCC(=O)Nc1ccc(Cl)cc1)NO`: the EC50 in the assay with SK-BR-3 was 2.3 µM; with HT-29 it was 2.1 µM; in the assay with U-937 it was 0.55 µM; in the assay on Jurkat it was 0.77 µM; in the assay with HL-60, 1.87 µM; with K562, 3.3 µM. Also, the result in assay [1] and in assay [2] was Active.
In the case of `CN(C)c1ccc(NC(=O)CCCCCCC(=O)NO)cc1`, the EC50 was 4.2 µM with SK-BR-3, 3.15 µM with HT-29 and 1.7 µM in the assay with U-937. Further, the result in assay [1] and in assay [2] was Active.
Take `O=C(CCCCCCC(=O)Nc1ccc2ccccc2c1)NO`: the EC50 in the assay with SK-BR-3 amounted to 1.8 µM; in the assay with HT-29 it was 0.85 µM; with U-937 it was 0.35 µM; in the assay on Jurkat it was 0.4 µM; with HL-60 it was 1.16 µM; with K562 it was 3 µM. Further, the outcome in assay [1] and in assay [2] was Active.
For `O=C(CCCCCCC(=O)Nc1[nH]c(=O)ncc1F)NO`, the EC50 is 40.5 µM in the assay with SK-BR-3; 63 µM in the assay on HT-29; 26.5 µM with U-937; 16 µM with Jurkat; 18 µM with HL-60; > 100 µM in the assay on K562.
For `O=C(CCCCCCC(=O)Nc1ccc2c(c1)Cc1ccccc1-2)NO`, the concentration for a half-maximal effect (EC50) in the assay with SK-BR-3 stood at 4 µM; in the assay with HT-29, 2.5 µM; in the assay with U-937, 0.6 µM; in the assay with Jurkat, 0.43 µM; in the assay with HL-60 it was 1.13 µM; in the assay on K562 it was 3.5 µM. For the same molecule, the outcome in assay [1] and in assay [2] was Active.
In the case of `O=C(CCCCCCC(=O)Nc1ccc(O)cc1)NO`, the EC50 in the assay with SK-BR-3 is 11 µM; with HT-29 it was 15 µM; in the assay on U-937, 6.4 µM.
On to `O=C(CCCCCCC(=O)Nc1ccc(F)cc1)NO`, for which the EC50 with SK-BR-3 came to 3 µM; in the assay on HT-29, 4.2 µM; in the assay on U-937 it was 1.8 µM. The result in assay [1] and in assay [2] was Active.
On to `O=C(CCCCCCC(=O)Nc1cccc(C(F)(F)F)c1)NO`, for which the EC50 with SK-BR-3 came to 26 µM; in the assay on HT-29, 6.4 µM; in the assay on U-937, 1.2 µM.
On to `N#Cc1ccc(NC(=O)CCCCCCC(=O)NO)cc1`, for which the half-maximal effective concentration (EC50) with SK-BR-3 was 8.8 µM; in the assay on HT-29 it was 42 µM; in the assay with U-937, 7 µM.
As for `O=C(CCCCCCC(=O)NO)NO` [SUBEROHYDROXAMIC ACID], the EC50 in the assay with SK-BR-3 was found to be 27 µM; in the assay on HT-29 it was 32 µM; in the assay on U-937, 23 µM.
As for `O=C(CCCCCCC(=O)Nc1ccc(C(F)(F)F)cc1)NO`, the EC50 worked out at 2.2 µM in the assay on SK-BR-3; 1.4 µM in the assay on HT-29; 0.45 µM in the assay on U-937; 0.53 µM in the assay on Jurkat; 1.54 µM with HL-60; 2.1 µM in the assay with K562. In addition, the outcome in assay [1] and in assay [2] was Active.
As for `O=C(CCCCCCC(=O)Nc1ccccc1-c1ccccc1)NO`, the results for the EC50 in the assay on SK-BR-3, in the assay with HT-29 and with U-937 were 73.5 µM, 27 µM and 14 µM, respectively.
For `O=C(CCCCCCC(=O)Nc1ccc([N+](=O)[O-])cc1)NO`, in that order: 58 µM, 76 µM and 22 µM.
For `O=C(CCCCCCC(=O)Nc1cccc2cccnc12)NO`, in that order: > 100 µM, > 100 µM and 26 µM.
As for `O=C(CCCCCCC(=O)Nc1cccc(F)c1)NO`, the EC50 was determined as 1.9 µM in the assay with SK-BR-3; 1.4 µM in the assay with HT-29; 0.5 µM in the assay with U-937; 0.64 µM in the assay with Jurkat; 1.25 µM in the assay with HL-60; 2.4 µM with K562. Further, the outcome in assay [1] and in assay [2] was Active.
